NRP1-CendR mod: modulators of CendR peptide binding to human neuropilin-1. inhibition, % at 25 µM. AID 602438. FAM-RPARPAR peptide binding to NRP-1, fluorescence polarization. 360,000 compounds, 0.85% hits. O14786;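 active means inhibition or corrected inhibition above about 18%, plus a signal ratio from 0.5 to 1.5, limit read from the data, passing the limit was not always enough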
SENP1 FRET inh: inhibitors of human SENP1 SUMO protease catalytic domain | Q9P0U3 | inhibition, % at 10 µM | recombinant SENP1 catalytic domain, CyPet-SUMO1-YPet FRET cleavage | 360,000 compounds, 0.21% hits;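 active means inhibition at least 30% at 10 µM, raw YFP signal under a set limit, fluorescence ratio 0.5 to 1.5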;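 further: 0% = enzyme with DMSO and 100% = no enzyme wells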
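System: Recombinant human SENP1 catalytic domain, His6-tagged | Incubation: Enzyme reaction for 50 min at room temperature, dark | Medium: Tris pH 8 with BME, BSA, NP40 and catalase | Also added: 25 nM SUMO1 FRET substrate | Compound: 10 µM single point, 0.5% DMSO | Measured by: FRET fluorescence in CFP and YFP emission channels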
SENP8 block-1: blocks the human protease SENP8. purified SENP8, Z-RLRGG-aminoluciferin cleavage, luminescence. Q96LD8. 330,000 compounds, 1.2% hits. AID 2540. inhibition, % at 10 µM; in the data active means inhibition above about 50%
Target sequence (Q96LD8 whole entry, looked up): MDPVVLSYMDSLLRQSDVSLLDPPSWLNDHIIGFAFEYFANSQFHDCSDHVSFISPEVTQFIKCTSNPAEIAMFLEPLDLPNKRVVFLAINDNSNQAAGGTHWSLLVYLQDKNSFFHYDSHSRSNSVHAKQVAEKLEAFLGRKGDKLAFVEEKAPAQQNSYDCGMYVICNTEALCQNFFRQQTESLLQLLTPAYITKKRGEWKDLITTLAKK
SENP7 inh: blocks the human protease SENP7 | recombinant SENP7, Z-RLRGG-aminoluciferin luminescence, 40 min | AID 434973 | 330,000 compounds, 1.5% hits | inhibition, % at 5 µM;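 active means inhibition above about 50% at the single test dose, limit read from the data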;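 further: plate controls were DMSO with enzyme for no effect and no enzyme buffer wells for full effect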
Target sequence (Q9BQF6 706-1050 limits assumed): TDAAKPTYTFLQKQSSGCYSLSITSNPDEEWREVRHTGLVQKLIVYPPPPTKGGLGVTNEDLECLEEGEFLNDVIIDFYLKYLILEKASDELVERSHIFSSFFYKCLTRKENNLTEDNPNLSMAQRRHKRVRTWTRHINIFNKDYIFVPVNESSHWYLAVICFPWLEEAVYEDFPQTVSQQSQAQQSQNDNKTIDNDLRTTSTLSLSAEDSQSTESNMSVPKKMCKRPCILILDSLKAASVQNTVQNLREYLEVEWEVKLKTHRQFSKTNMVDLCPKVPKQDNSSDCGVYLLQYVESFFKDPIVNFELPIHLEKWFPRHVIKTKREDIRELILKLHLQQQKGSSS
SENP6 inh: SENP6 protease inhibition; inhibition, % at 10 µM; Q9GZR1; 330,000 compounds, 1.8% hits; Recombinant SENP6 catalytic domain, aminoluciferin luminescence;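 active means inhibition above about 50% at the single tested dose, limit read from the data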;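 further: plate controls were DMSO wells with enzyme for no effect and DMSO wells lacking enzyme for full effect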
SENP8 block-2: blocks human SENP8 cleavage of Nedd8 substrate; Q96LD8; inhibition, % at 20 µM; recombinant SENP8, Nedd8 substrate fluorescence; 360,000 compounds, 0.64% hits; in the data active means inhibition mostly above about 40%, no sharp cut-off; inactive means mostly below about 27%
SENP8 confirm: confirmation of human SENP8 protease inhibitors | shares compounds with SENP7 inh | Recombinant SENP8, Z-RLRGG-aminoluciferin luminescence, 60 min | AID 488912 | 6,200 compounds, 40% hits | inhibition, % at 12.5 µM;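 active means mean inhibition across replicates above about 50%, limit read from the data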
SENP6 confirm: confirmation of human SENP6 protease inhibitors | inhibition, % at 12.5 µM | recombinant SENP6, Z-RLRGG-aminoluciferin luminescence | 6,200 compounds, 58% hits | shares compounds with SENP7 inh
SENP7 confirm: confirmation of human SENP7 protease inhibitors | shares compounds with SENP7 inh | recombinant SENP7, Z-RLRGG-aminoluciferin luminescence, 40 min | inhibition, % at 12.5 µM | 6,200 compounds, 69% hits | AID 488917
Casp3 select: caspase-3 inhibition (SENP selectivity assay); purified caspase-3, Z-DEVD-aminoluciferin luminescence, 60 min; AID 488918; shares compounds with SENP7 inh; 6,200 compounds, 60% hits; inhibition, % at 12.5 µM;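 active means mean inhibition above about 50%, limit read from the data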;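 further: plate controls were enzyme with DMSO for no effect and wells without caspase-3 for full effect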
SENP luc ctr: counter-screen for SENP inhibitors: luminescence interference; shares compounds with SENP7 inh; Pre-incubated SENP8/Z-RLRGG-aminoluciferin, luciferase luminescence interference; inhibition, % at 12.5 µM; 6,200 compounds, 39% hits;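 active means mean inhibition above about 50% when retested at one dose, limit read from the data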;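 further: plate controls were DMSO wells with completed reaction for no effect and substrate without enzyme for full effect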
An asterisk follows results filed as active; i = inactive; . = not tested or not shown. Only some compounds are listed: those with a hit (about 3.3% of all), similar ones and a draw of the others.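 How the source made its calls, unless noted: active means mean inhibition above about 50% in the one-dose retest (limit read from the data); inactive means the rest.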

SMILES	NRP1-CendR mod	SENP1 FRET inh	SENP8 block-1	SENP7 inh	SENP6 inh	SENP8 block-2	SENP8 confirm	SENP6 confirm	SENP7 confirm	Casp3 select	SENP luc ctr
O=C(O)COn1c(-c2ccccc2)nc2ccc([N+](=O)[O-])cc21	15	4	70*	88*	82*	4	1	0	33	53*	56*
COc1ccc(N/C=C/C(=O)c2ccccc2)cc1	8	-39	95*	96*	94*	-25	-21	93*	103*	97*	32
O=C(Nc1ccn(CCCNCC2CCCO2)c(=O)n1)OCc1ccccc1 (configuration not stated)	-11	1	.	.	.	11	.	.	.	.	.
Cc1cccnc1C(NC(=O)C1CCN(Cc2ccc(Oc3ccccc3)cc2)CC1)c1ccccc1 (configuration not stated)	-1	-4	.	.	.	13	.	.	.	.	.
COc1cccc(S(=O)(=O)N(C)C[C@H]2Oc3cc(Br)ccc3S(=O)(=O)N([C@@H](C)CO)C[C@H]2C)c1	5	-1	.	.	.	13	.	.	.	.	.
O=C(Nc1cccc(F)c1)Nc1ccccn1	-10	-12	28	47	58*	3	39	34	75*	54*	24
COc1ccc(S(=O)(=O)Nc2ccc3c(c2)C(=O)N([C@H](C)CO)C[C@H](C)[C@@H](CN(C)Cc2ccncc2)OCCCC[C@@H](C)O3)cc1	-2	-2	.	.	.	0	.	.	.	.	.
CCNC(=S)NNC(=O)c1cc(-c2ccc(OC)cc2)nc2ccccc12	8	4	91*	95*	93*	-415	96*	96*	100*	97*	90*
Cc1ccc(O)c(CNc2cccc3cccnc23)c1	3	-6	84*	65*	-4	-8	-2	21	16	5	4
COc1ccc2oc(-c3ccco3)cc(=O)c2c1	13	5	61*	80*	81*	-462	10	26	49	55*	9
Oc1ccc(Br)cc1CNc1cnc2ccccc2c1	-5	-10	-6	-7	6	-330	.	.	.	.	.
Cc1cccc(Nc2nc3ccccc3s2)c1C	-19	0	65*	83*	69*	16	-15	74*	94*	59*	29
O=C(Nc1ccc(F)cc1)N[C@H]1CC[C@H](CCNS(=O)(=O)c2cccc(Cl)c2)O[C@@H]1CO	-1	2	.	.	.	10	.	.	.	.	.
Cn1sc(NC(=O)c2cccc(Cl)c2)nc1=O	8	3	65*	70*	69*	9	11	72*	92*	82*	72*
COC(=O)C1=CN(c2ccc(N3CCOCC3)cc2)C(N)=C(C#N)C1c1ccc(-c2ccccc2)cc1 (configuration not stated)	8	-78	.	.	.	-210	.	.	.	.	.
Cc1cc(NC(=O)c2ccco2)ccc1NC(=O)c1ccco1	6	2	7	23	26	0	.	.	.	.	.
COc1ccc(NC(=O)CN2CCCN(S(=O)(=O)c3ccc(F)cc3)CC2)cc1	0	1	1	-4	2	4	.	.	.	.	.
CC(=O)Nc1ccc(-c2cc(N)n(-c3ccccc3)n2)cc1	-15	-7	38	58*	55*	-67	45	44	78*	80*	62*
COc1ccc(C(C)(O)c2nc(/C=C/c3ccccc3)cs2)cc1 (configuration not stated)	16	1	.	.	.	12	.	.	.	.	.
C[C@@H](CO)NC(=O)c1[nH]cnc1C(=O)Nc1cccc(Cl)c1	-2	2	.	.	.	-26	.	.	.	.	.
O=C(N/N=C/c1c[nH]c2ccccc12)c1ccc2c(c1)OCCO2	3	-1	31	48	54*	-116	45	43	77*	55*	60*
O=C(N/N=C/c1ccc(F)cc1)c1ccc(OCc2ccccc2)cc1	-1	3	0	0	-3	10	.	.	.	.	.
O=C1NC(=S)S/C1=C\c1ccc2ccccc2c1	-50	5	88*	10	90*	18	26	50*	38	24	21
COC(=O)CCCn1cc(CN2CC(N3CCN(Cc4cccc(C)c4)CC3)CS2(=O)=O)nn1 (configuration not stated)	17	0	.	.	.	23	.	.	.	.	.
Oc1ccc(/C=N/NC(=S)N/N=C/c2ccc(O)cc2)cc1	-13	-2	37	26	62*	-77	54*	52*	76*	85*	59*
SMILES	NRP1-CendR mod	SENP1 FRET inh	SENP8 block-1	SENP7 inh	SENP6 inh	SENP8 block-2	SENP8 confirm	SENP6 confirm	SENP7 confirm	Casp3 select	SENP luc ctr
C/C(=N\Nc1ccccc1C(=O)O)c1ccncc1	-10	0	52*	52*	72*	5	65*	60*	88*	82*	68*
COc1cc(OC)cc(-c2c(Sc3ccccc3)c3cc(-c4ccc(OC)c(OC)c4)ccc3n2C)c1	6	1	.	.	.	-346	.	.	.	.	.
CCc1ccc(/C=N\NC(=O)c2ccc(Br)o2)s1	8	3	15	31	55*	-26	41	37	76*	67*	54*
Cc1[nH]n(-c2ccc([N+](=O)[O-])cc2)c(=O)c1/C=N/N1CCOCC1	-4	1	44	58*	78*	32	-8	-5	17	36	40
CC(C)[C@H](NC(=O)c1ccccc1F)C(=O)OCC(=O)NC1CC1	-1	-1	-10	-5	-11	11	.	.	.	.	.
CC(C)N(CCCNC(=O)Cn1c(=O)c2cccn2c2ccc(F)cc21)Cc1ccccc1	14	-1	-1	61*	-14	-6	10	7	-5	0	-2
Cc1ccc2nc(NC(=O)CCCC(=O)O)sc2c1	-5	2	54*	58*	55*	4	3	16	27	18	7
COc1ccc(/C=C/c2c([N+](=O)[O-])c(=O)n(C)c(=O)n2C)cc1OC	1	-3	-1	-2	-15	5	.	.	.	.	.
O=C1/C(=C/c2cccs2)Sc2ccccc21	-18	-83	81*	93*	86*	-213	3	41	58*	39	26
COc1ccc(Cl)cc1S(=O)(=O)NCc1cccs1	-4	1	3	6	2	3	.	.	.	.	.
C/C(=N\NC(=O)c1ccccc1[N+](=O)[O-])c1c(O)cc(C)oc1=O	4	1	3	4	-11	19	.	.	.	.	.
N/C(=N\OC(=O)Cc1ccccc1[N+](=O)[O-])c1ccccn1	11	7	2	-3	0	6	.	.	.	.	.
COc1ccccc1Cn1c(C)c(C(=O)NCCC#N)sc1=O	-2	-5	.	.	.	3	.	.	.	.	.

Assay outcomes (PubChem)
